Assays:
Assay type in all cases: functional
SW-620 [1] = experiment: Cytotoxicity against human SW620 cells assessed as cell growth at 10 uM after 48 hrs by sulforhodamine B assay; settings: SW-620, 48 h, read-out: Activity
MOLT-4 = experiment: Cytotoxicity against human MOLT4 cells assessed as cell growth at 100 nM after 48 hrs by sulforhodamine B assay; settings: MOLT-4, 48 h, read-out: Activity
M14 = experiment: Growth inhibition of human M14 cells after 48 hrs by sulforhodamine B assay; settings: M14, 48 h
Summary of the method: (§1)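 NCI 60-cell screen, five-dose mode. Cells grown in RPMI 1640 with 5% FBS and 2 mM L-glutamine and plated at 5000-40,000 cells/well according to doubling time. After 24 h preincubation, a Tz plate was TCA-fixed. Five concentrations (10-fold or 1/2 log dilutions) were applied for 48 h at 37 °C. SRB staining read at 515 nm. IC50 taken from [(Ti-Tz)/(C-Tz)]×100 = 50.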

SNB-19 = experiment: Cytotoxicity against human SNB19 cells assessed as cell growth at 0.01 uM after 48 hrs by sulforhodamine B assay; settings: SNB-19, 48 h, read-out: Activity
NCI-H322M = experiment: Cytotoxicity against human NCI-H322M cells assessed as cell growth at 10 uM after 48 hrs by sulforhodamine B assay; settings: read-out: Activity
EKVX [2] = experiment: Cytotoxicity against human EKVX cells assessed as cell growth at 100 nM after 48 hrs by sulforhodamine B assay; settings: read-out: Activity
KM12 [3] = experiment: Cytotoxicity against human KM12 cells assessed as cell growth at 100 nM after 48 hrs by sulforhodamine B assay; settings: KM12, 48 h, read-out: Activity
SK-MEL-5 [4] = experiment: Cytotoxicity against human SK-MEL-5 cells assessed as cell growth at 0.001 uM after 48 hrs by sulforhodamine B assay; settings: SK-MEL-5, 48 h, read-out: Activity
SW-620 [5] = experiment: Growth inhibition of human SW620 cells after 48 hrs by sulforhodamine B assay; settings: SW-620, 48 h; summary of the method: as §1
UACC-62 [6] = experiment: Cytotoxicity against human UACC62 cells assessed as cell growth at 0.001 uM after 48 hrs by sulforhodamine B assay; settings: UACC-62, 48 h, read-out: Activity
HCC 2998 [7] = experiment: Cytotoxicity against human HCC2998 cells assessed as cell growth at 0.001 uM after 48 hrs by sulforhodamine B assay; settings: HCC 2998, 48 h, read-out: Activity
HT-29 = experiment: Cytotoxicity against human HT-29 cells assessed as cell growth at 10 uM after 48 hrs by sulforhodamine B assay; settings: HT-29, 48 h, read-out: Activity
HOP-92 [8] = experiment: Cytotoxicity against human HOP92 cells assessed as cell growth at 1 uM after 48 hrs by sulforhodamine B assay; settings: HOP-92, 48 h, read-out: Activity
[9] = Cytotoxicity against human RPMI8266 cells assessed as cell growth at 1 uM after 48 hrs by sulforhodamine B assay; settings: read-out: Activity
KM12 [10] = experiment: Cytotoxicity against human KM12 cells assessed as cell growth at 0.01 uM after 48 hrs by sulforhodamine B assay; settings: KM12, 48 h, read-out: Activity
TK-10 = experiment: Growth inhibition of human TK10 cells after 48 hrs by sulforhodamine B assay; settings: TK-10, 48 h; summary of the method: as §1
A549 [11] = experiment: Cytotoxicity against human A549 cells assessed as cell growth at 0.001 uM after 48 hrs by sulforhodamine B assay; settings: A549, 48 h, read-out: Activity
Summary of the method: (§2)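 NCI-60 five-dose screen. Cells were grown in RPMI 1640 with 5% FBS and 2 mM L-glutamine, plated at 5000–40,000 cells/well and preincubated for 24 h. Time-zero plates were TCA-fixed. DMSO-solubilized drug was added at five concentrations (10-fold or ½-log serial dilutions) for 48 h at 37 °C, 5% CO2. Cells were TCA-fixed, stained with 0.4% SRB and read at 515 nm. Percent growth used time-zero, control and test absorbances.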

HOP-92 [12] = experiment: Cytotoxicity against human HOP92 cells assessed as cell growth at 100 nM after 48 hrs by sulforhodamine B assay; settings: HOP-92, 48 h, read-out: Activity
HCC 2998 [13] = experiment: Cytotoxicity against human HCC2998 cells assessed as cell growth at 0.01 uM after 48 hrs by sulforhodamine B assay; settings: HCC 2998, 48 h, read-out: Activity
COLO 205 = experiment: Cytotoxicity against human COLO205 cells assessed as cell growth at 0.001 uM after 48 hrs by sulforhodamine B assay; settings: COLO 205, 48 h, read-out: Activity; summary of the method: as §2
UACC-62 [14] = experiment: Cytotoxicity against human UACC62 cells assessed as cell growth at 0.01 uM after 48 hrs by sulforhodamine B assay; settings: UACC-62, 48 h, read-out: Activity
SW-620 [15] = experiment: Cytotoxicity against human SW620 cells assessed as cell growth at 100 nM after 48 hrs by sulforhodamine B assay; settings: SW-620, 48 h, read-out: Activity
HCT-15 = experiment: Cytotoxicity against human HCT15 cells assessed as cell growth at 10 uM; settings: read-out: Activity
Summary of the method: (§3)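 Single-dose NCI-60 screen at 10 µM. Cells were grown in RPMI 1640 with 5% FBS and 2 mM L-glutamine, then treated for 48 h at 37 °C. Protein was measured by SRB staining with absorbance at 515 nm. Percentage growth was recorded, and inhibition percentage was calculated as 100 minus growth percentage.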

SK-MEL-5 [16] = experiment: Growth inhibition of human SK-MEL-5 cells after 48 hrs by sulforhodamine B assay; settings: SK-MEL-5, 48 h; summary of the method: as §1
BT-549 = experiment: Cytotoxicity against human BT549 cells assessed as cell growth at 10 uM; settings: read-out: Activity; summary of the method: as §3
MDA-MB-435 = experiment: Growth inhibition of human MDA-MB-435 cells after 48 hrs by sulforhodamine B assay; settings: MDA-MB-435, 48 h; summary of the method: as §1
CAKI-1 = experiment: Cytotoxicity against human Caki1 cells assessed as cell growth at 0.001 uM after 48 hrs by sulforhodamine B assay; settings: CAKI-1, 48 h, read-out: Activity
UACC-257 = experiment: Cytotoxicity against human UACC257 cells assessed as cell growth at 10 uM after 48 hrs by sulforhodamine B assay; settings: UACC-257, 48 h, read-out: Activity
EKVX [17] = experiment: Cytotoxicity against human EKVX cells assessed as cell growth at 10 uM; settings: read-out: Activity; summary of the method: as §3
A549 [18] = experiment: Cytotoxicity against human A549 cells assessed as cell growth at 0.01 uM after 48 hrs by sulforhodamine B assay; settings: A549, 48 h, read-out: Activity; summary of the method: as §2
A498 = experiment: Cytotoxicity against human A498 cells assessed as cell growth at 1 uM after 48 hrs by sulforhodamine B assay; settings: A498, 48 h, read-out: Activity; summary of the method: as §2
HL-60(TB) = experiment: Cytotoxicity against human HL-60(TB) cells assessed as cell growth at 10 uM; settings: read-out: Activity
Summary of the method: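 NCI 60-cell panel screen at a single concentration of 10 µM. Cells are grown in RPMI 1640 with 5% FBS and 2 mM L-glutamine and read by SRB protein staining at 515 nm. Percent growth is measured relative to time-zero and untreated controls; inhibition % is 100 minus growth %.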

[19] = read-out: LC50 (the source's name)

Cc1cc(O)cc(-c2nn(CC#N)cc2-c2ccnc(-c3ccc(Oc4ccccc4)cc3)c2)c1
growth at 10 µM (SW-620 [1]): -100%
growth at 0.1 µM (MOLT-4): 79%
GI50 (M14): 1.7 µM
TGI (M14): 3.12 µM
CC50 (M14; [19]): 5.73 µM
growth at 0.01 µM (SNB-19): 100%
growth at 10 µM (NCI-H322M): -89%
growth at 0.1 µM (EKVX [2]): 77%
growth at 0.1 µM (KM12 [3]): 85%
growth at 0.001 µM (SK-MEL-5 [4]): 93%
GI50 (SW-620 [5]): 1.94 µM
TGI (SW-620 [5]): 4.33 µM
CC50 (SW-620 [5]; [19]): 9.63 µM
growth at 0.001 µM (UACC-62 [6]): 92%
growth at 0.001 µM (HCC 2998 [7]): 96%
growth at 10 µM (HT-29): -89%
growth at 1 µM (HOP-92 [8]): -67%
growth at 1 µM [9]: -20%
growth at 0.01 µM (KM12 [10]): 94%
GI50 (TK-10): 4.25 µM
TGI (TK-10): 15.1 µM
CC50 (TK-10; [19]): 43.6 µM
growth at 0.001 µM (A549 [11]): 96%
growth at 0.1 µM (HOP-92 [12]): 70%
growth at 0.01 µM (HCC 2998 [13]): 89%
growth at 0.001 µM (COLO 205): 107%
growth at 0.01 µM (UACC-62 [14]): 84%
growth at 0.1 µM (SW-620 [15]): 92%
growth at 10 µM (HCT-15): 4.26%
GI50 (SK-MEL-5 [16]): 2.93 µM
TGI (SK-MEL-5 [16]): 9.9 µM
CC50 (SK-MEL-5 [16]; [19]): 31.5 µM
growth at 10 µM (BT-549): 76.1%
GI50 (MDA-MB-435): 2.32 µM
TGI (MDA-MB-435): 6.84 µM
CC50 (MDA-MB-435; [19]): 60.6 µM
growth at 0.001 µM (CAKI-1): 101%
growth at 10 µM (UACC-257): -93%
growth at 10 µM (EKVX [17]): 44.9%
growth at 0.01 µM (A549 [18]): 88%
growth at 1 µM (A498): 26%
growth at 10 µM (HL-60(TB)): 44.3%
